Experiments:
T47D [1] = assay: Growth inhibition of human T47D cells assessed as cell growth at 10^-4 M incubated for 48 hrs by sulforhodamine B assay; type: functional; conditions: read-out: Activity
[2] = Growth inhibition of human HCT15 cells incubated for 48 hrs by sulforhodamine B assay; type: functional; conditions: HCT-15, 48 h
Method in brief: (§1)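 Cells seeded at 5,000–40,000/well according to doubling time and preincubated 24 h at 37 °C, 5% CO2. Time-zero plates were TCA-fixed. DMSO concentrate was diluted in medium with 50 µg/ml gentamicin to give five concentrations (10-fold or ½ log steps), then exposed 48 h. Cells were TCA-fixed, stained with 0.4% SRB and read at 515 nm. Percent growth was taken against time-zero and control; GI50, TGI and LC50 derived.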

[3] = Growth inhibition of human OVCAR3 cells incubated for 48 hrs by sulforhodamine B assay; type: functional; conditions: OVCAR-3, 48 h
Method in brief: (§2)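 Cells were plated at 5,000–40,000 per well according to doubling time and preincubated 24 h at 37 °C in 5% CO2; time-zero plates were then TCA-fixed. Five concentrations (10-fold or ½-log dilutions, DMSO stock) were incubated 48 h. Cells were TCA-fixed, stained with 0.4% SRB and read at 515 nm. GI50 was taken where [(Ti−Tz)/(C−Tz)]×100 = 50.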

[4] = Growth inhibition of human PC3 cells incubated for 48 hrs by sulforhodamine B assay; type: functional; conditions: PC-3, 48 h; method in brief: as §2
[5] = Growth inhibition of human Hs 578T cells incubated for 48 hrs by sulforhodamine B assay; type: functional; method in brief: as §2
CCRF-CEM = assay: Growth inhibition of human CCRF-CEM cells assessed as cell growth at 10^-7 M incubated for 48 hrs by sulforhodamine B assay; type: functional; conditions: read-out: Activity
Method in brief: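 Leukemia line in the five-dose format: five concentrations from 10-fold or ½-log serial dilutions. Plated at 5,000–40,000 cells per well, preincubated 24 h, then compound added for 48 h at 37 °C, 5% CO₂. Sulforhodamine B absorbance read at 515 nm. Growth is computed against time-zero (Tz) and control (C) readings; GI₅₀ is where [(Ti−Tz)/(C−Tz)]×100 = 50.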

K562 = assay: Growth inhibition of human K562 cells assessed as cell growth at 10^-7 M incubated for 48 hrs by sulforhodamine B assay; type: functional; conditions: K562, 48 h, read-out: Activity
KM12 [6] = assay: Growth inhibition of human KM12 cells assessed as cell growth at 10^-4 M incubated for 48 hrs by sulforhodamine B assay; type: functional; conditions: KM12, 48 h, read-out: Activity
T47D [7] = assay: Growth inhibition of human T47D cells assessed as cell growth at 10 uM incubated for 48 hrs by sulforhodamine B assay; type: functional; conditions: read-out: Activity
EKVX = assay: Growth inhibition of human EKVX cells assessed as cell growth at 10^-8 M incubated for 48 hrs by sulforhodamine B assay; type: functional; conditions: read-out: Activity; method in brief: as §1
[8] = Growth inhibition of human UO31 cells assessed as cell growth at 10^-7 M incubated for 48 hrs by sulforhodamine B assay; type: functional; conditions: UO-31, 48 h, read-out: Activity
[9] = Growth inhibition of human RPMI8226 cells assessed as cell growth at 10^-6 M incubated for 48 hrs by sulforhodamine B assay; type: functional; conditions: RPMI-8226, 48 h, read-out: Activity
NCI-H226 = assay: Growth inhibition of human NCI-H226 cells assessed as cell growth at 10^-8 M incubated for 48 hrs by sulforhodamine B assay; type: functional; conditions: NCI-H226, 48 h, read-out: Activity
[10] = Growth inhibition of human SF295 cells assessed as cell growth at 10^-5 M incubated for 48 hrs by sulforhodamine B assay; type: functional; conditions: SF-295, 48 h, read-out: Activity
SK-MEL-28 = assay: Growth inhibition of human SK-MEL-28 cells assessed as cell growth at 10^-5 M incubated for 48 hrs by sulforhodamine B assay; type: functional; conditions: SK-MEL-28, 48 h, read-out: Activity
Albumin [11] = molecular target: T1, Albumin (Bos taurus, UniProt P02769); assay: Binding affinity to bovine serum albumin assessed as binding constant in absorption spectra by Benesie-Hildebrand plot analysis; type: ADME; conditions: cattle, isolated protein
Method in brief: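 BSA, 10 µM, in 0.1 M phosphate buffer pH 7.4, titrated with compound (0–20 µM per the figure; diluted from 10⁻³ mol L⁻¹ DMSO stocks). Run at 300 K in a 1 cm quartz cell. UV spectra taken 200–800 nm after 5 min equilibration; fluorescence excited at 280 nm, emission 351 nm, slit 10 nm. K is the intercept/slope ratio of a linear fit of 1/(A₀−A) or 1/(F₀−F) vs 1/[compound].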

NCI-H322M = assay: Growth inhibition of human NCI-H322M cells assessed as cell growth at 10 uM incubated for 48 hrs by sulforhodamine B assay; type: functional; conditions: read-out: Activity
KM12 [12] = assay: Growth inhibition of human KM12 cells assessed as cell growth at 10 uM incubated for 48 hrs by sulforhodamine B assay; type: functional; conditions: KM12, 48 h, read-out: Activity
[13] = Growth inhibition of human SNB19 cells assessed as cell growth at 10 uM incubated for 48 hrs by sulforhodamine B assay; type: functional; conditions: SNB-19, 48 h, read-out: Activity
MDA-MB-468 = assay: Growth inhibition of human MDA-MB-468 cells incubated for 48 hrs by sulforhodamine B assay; type: functional; conditions: MDA-MB-468, 48 h; method in brief: as §2
Albumin [14] = molecular target: T1, Albumin; assay: Binding affinity to bovine serum albumin assessed as isoemissive point up to 20 uM by fluorescence spectroscopic analysis relative to control; type: ADME; conditions: cattle, isolated protein
Method in brief: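 Fluorescence titration of 10 µM BSA in 0.1 M phosphate buffer pH 7.4 with compound at 0–20 µM, diluted from DMSO stocks. Excitation 280 nm, slit 10 nm, 1 cm quartz cell, 300 K. Changes in the 350 nm Trp emission, new bands near 370–373 nm and isoemissive points are read against BSA alone.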

[15] = Growth inhibition of human non-small cell lung cancer cells incubated for 48 hrs by sulforhodamine B assay; type: functional; conditions: Cancer cell lines; for CC50: read-out: LC50 (the source's name)
A549 = assay: Growth inhibition of human A549/ATCC cells assessed as cell growth at 10^-4 M incubated for 48 hrs by sulforhodamine B assay; type: functional; conditions: A549, 48 h, read-out: Activity
[16] = read-out: LC50 (the source's name)
[17] = read-out: pLC50 (the source's name) (converted)

T1 sequence (P02769 whole entry): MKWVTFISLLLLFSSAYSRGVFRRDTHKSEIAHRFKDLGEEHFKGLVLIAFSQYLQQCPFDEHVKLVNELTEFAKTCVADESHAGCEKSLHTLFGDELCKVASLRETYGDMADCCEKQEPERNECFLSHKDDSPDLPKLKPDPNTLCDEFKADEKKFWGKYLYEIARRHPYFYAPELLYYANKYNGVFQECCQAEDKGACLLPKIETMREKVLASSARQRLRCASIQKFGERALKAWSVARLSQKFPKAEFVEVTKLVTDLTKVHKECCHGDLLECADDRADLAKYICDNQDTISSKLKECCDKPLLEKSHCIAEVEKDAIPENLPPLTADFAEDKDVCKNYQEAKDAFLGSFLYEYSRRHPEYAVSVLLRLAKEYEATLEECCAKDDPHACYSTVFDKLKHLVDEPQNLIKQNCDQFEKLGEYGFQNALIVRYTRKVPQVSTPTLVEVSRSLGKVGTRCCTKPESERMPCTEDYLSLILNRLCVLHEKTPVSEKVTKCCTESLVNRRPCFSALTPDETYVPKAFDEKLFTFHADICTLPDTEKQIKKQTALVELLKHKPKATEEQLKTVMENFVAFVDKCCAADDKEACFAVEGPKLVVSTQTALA

Work on `Fc1ccc(-c2nc(Nc3ccc(-c4nc5ccccc5[nH]4)cc3)nc(N3CCOCC3)n2)cc1` yielded a growth at 100 µM (T47D [1]) of -44%, a GI50 ([2]; read-out: GI50) of 1.67 µM and a CC50 [2, 16] greater than 100 µM. The TGI ([2]; read-out: TGI) was 4.78 µM, the GI50 ([2]; read-out: pGI50 (converted)) was 1.66 µM and the CC50 [2, 17] was greater than 100 µM. The TGI ([2]; read-out: pTGI (converted)) was 4.79 µM, the GI50 ([3]; read-out: GI50) was 1.82 µM and the TGI ([3]; read-out: TGI) was 3.91 µM. For the same molecule, the GI50 ([3]; read-out: pGI50 (converted)) was 1.82 µM, the TGI ([3]; read-out: pTGI (converted)) was 3.89 µM and the GI50 ([4]; read-out: GI50) was 2.39 µM. It also gave a CC50 [4, 16] greater than 100 µM, a TGI ([4]; read-out: TGI) of 6.66 µM and a GI50 ([4]; read-out: pGI50 (converted)) of 2.4 µM. The CC50 [4, 17] was greater than 100 µM, the TGI ([4]; read-out: pTGI (converted)) was 6.61 µM and the GI50 ([5]; read-out: GI50) was 1.76 µM. It also gave a CC50 [5, 16] greater than 100 µM, a TGI ([5]; read-out: TGI) of 6.96 µM and a GI50 ([5]; read-out: pGI50 (converted)) of 1.78 µM. It also gave a CC50 [5, 17] greater than 100 µM, a TGI ([5]; read-out: pTGI (converted)) of 6.92 µM and a growth at 0.1 µM (CCRF-CEM) of 104%. The growth at 0.1 µM (K562) was 101%, the growth at 100 µM (KM12 [6]) was -37% and the growth at 10 µM (T47D [7]) was 16.1%. The growth at 0.01 µM (EKVX) was 93%, the growth at 0.1 µM [8] was 89% and the growth at 1 µM [9] was 77%. The growth at 0.01 µM (NCI-H226) was 100%, the growth at 10 µM [10] was -35% and the growth at 10 µM (SK-MEL-28) was -49%. For the same molecule, the K (Albumin [11]) was 1 ×10⁵ /M, the growth at 10 µM (NCI-H322M) was 27% and the growth at 10 µM (KM12 [12]) was 12.4%. For the same molecule, the growth at 10 µM [13] was 17.5%, the GI50 (MDA-MB-468; read-out: GI50) was 2.92 µM and the CC50 (MDA-MB-468; [16]) was greater than 100 µM. The TGI (MDA-MB-468; read-out: TGI) was 7.65 µM, the GI50 (MDA-MB-468; read-out: pGI50 (converted)) was 2.95 µM and the CC50 (MDA-MB-468; [17]) was greater than 100 µM. The TGI (MDA-MB-468; read-out: pTGI (converted)) was 7.59 µM, the Activity (Albumin [14]) was 341 nm and the GI50 [15] was 2.68 µM. The TGI [15] was 6.65 µM and the CC50 [15] was 7.76 µM.

With `c1ccc2[nH]c(-c3ccc(Nc4nc(N5CCCCC5)nc(N5CCOCC5)n4)cc3)nc2c1` the growth at 100 µM (T47D [1]) was -43%, the GI50 ([2]; read-out: GI50) was 1.88 µM and the CC50 [2, 16] was greater than 100 µM. The TGI ([2]; read-out: TGI) was 4.38 µM, the GI50 ([2]; read-out: pGI50 (converted)) was 1.86 µM and the CC50 [2, 17] was greater than 100 µM. For the same molecule, the TGI ([2]; read-out: pTGI (converted)) was 4.37 µM, the GI50 ([3]; read-out: GI50) was 2.4 µM and the CC50 [3, 16] was greater than 100 µM. It also gave a TGI ([3]; read-out: TGI) of 6.19 µM, a GI50 ([3]; read-out: pGI50 (converted)) of 2.4 µM and a CC50 [3, 17] greater than 100 µM. The TGI ([3]; read-out: pTGI (converted)) was 6.17 µM, the GI50 ([4]; read-out: GI50) was 3.05 µM and the CC50 [4, 16] was greater than 100 µM. For the same molecule, the TGI ([4]; read-out: TGI) was 9.13 µM, the GI50 ([4]; read-out: pGI50 (converted)) was 3.02 µM and the CC50 [4, 17] was greater than 100 µM. It also gave a TGI ([4]; read-out: pTGI (converted)) of 9.12 µM, a GI50 ([5]; read-out: GI50) of 2.56 µM and a CC50 [5, 16] greater than 100 µM. It also gave a TGI ([5]; read-out: TGI) of 8.61 µM, a GI50 ([5]; read-out: pGI50 (converted)) of 2.57 µM and a CC50 [5, 17] greater than 100 µM. It also gave a TGI ([5]; read-out: pTGI (converted)) of 8.51 µM, a growth at 0.1 µM (CCRF-CEM) of 96% and a growth at 0.1 µM (K562) of 107%. It also gave a growth at 100 µM (A549) of -12%, a growth at 100 µM (KM12 [6]) of -40% and a growth at 10 µM (T47D [7]) of 23.4%. The growth at 0.01 µM (EKVX) was 93%, the growth at 0.1 µM [8] was 86% and the growth at 1 µM [9] was 87%. The growth at 0.01 µM (NCI-H226) was 84%, the growth at 10 µM [10] was -43% and the growth at 10 µM (SK-MEL-28) was -57%. The K (Albumin [11]) was 9.7 ×10⁴ /M, the growth at 10 µM (NCI-H322M) was 35% and the growth at 10 µM (KM12 [12]) was 14.3%. The growth at 10 µM [13] was 10.4%, the GI50 (MDA-MB-468; read-out: GI50) was 2.68 µM and the CC50 (MDA-MB-468; [16]) was greater than 100 µM. The TGI (MDA-MB-468; read-out: TGI) was 6.51 µM, the GI50 (MDA-MB-468; read-out: pGI50 (converted)) was 2.69 µM and the CC50 (MDA-MB-468; [17]) was greater than 100 µM. The TGI (MDA-MB-468; read-out: pTGI (converted)) was 6.46 µM, the Activity (Albumin [14]) was 350 nm and the GI50 [15] was 2.85 µM. For the same molecule, the TGI [15] was 9.66 µM and the CC50 [15] was 9.54 µM.
